Measurements taken from ChEMBL document CHEMBL1131420 (J Med Chem, 1998).

Assays:
[1] = target: Monoamine transporters; serotonin & dopamine (Rattus norvegicus) (UniProt P31652+P23977); assay: Ratio of Ki value for 5-HT to that of DA.; format: protein assay
[2] = target: T1, Sodium-dependent dopamine transporter (Rattus norvegicus, UniProt P23977); assay: Binding affinity of compound on dopamine transporters of rat striated membranes using [3H]- mazindol.; format: cell membranes, Membrane
In short: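 Striatal membrane homogenate was added to tubes holding drug and about 4 nM [3H]mazindol in Krebs-Ringer-HEPES (pH 7.4). Incubation was 1 h at 4 °C, followed by filtration. […] Values are the mean of 2–3 experiments.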

[3] = target: T1, Sodium-dependent dopamine transporter; assay: Inhibitory activity determined for [3H]DA (Dopamine transporter) uptake by striated synaptosomes; format: subcellular, Brain
[4] = target: T1, Sodium-dependent dopamine transporter; assay: (§1) Inhibitory activity on dopamine transporters of rat striated membranes using [3H]- mazindol.
In short: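 Striatal membrane homogenate was added to tubes holding drug and about 4 nM [3H]mazindol in Krebs-Ringer-HEPES (pH 7.4). Incubation was 1 h at 4 °C, followed by filtration.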

[5] = target: T2, Sodium-dependent serotonin transporter (Rattus norvegicus, UniProt P31652); assay: Inhibitory activity against Serotonin transporter was determined for [3H]5-HT (serotonin) uptake by striated synaptosomes; format: subcellular, Brain
T2 sequence (P31652 whole entry): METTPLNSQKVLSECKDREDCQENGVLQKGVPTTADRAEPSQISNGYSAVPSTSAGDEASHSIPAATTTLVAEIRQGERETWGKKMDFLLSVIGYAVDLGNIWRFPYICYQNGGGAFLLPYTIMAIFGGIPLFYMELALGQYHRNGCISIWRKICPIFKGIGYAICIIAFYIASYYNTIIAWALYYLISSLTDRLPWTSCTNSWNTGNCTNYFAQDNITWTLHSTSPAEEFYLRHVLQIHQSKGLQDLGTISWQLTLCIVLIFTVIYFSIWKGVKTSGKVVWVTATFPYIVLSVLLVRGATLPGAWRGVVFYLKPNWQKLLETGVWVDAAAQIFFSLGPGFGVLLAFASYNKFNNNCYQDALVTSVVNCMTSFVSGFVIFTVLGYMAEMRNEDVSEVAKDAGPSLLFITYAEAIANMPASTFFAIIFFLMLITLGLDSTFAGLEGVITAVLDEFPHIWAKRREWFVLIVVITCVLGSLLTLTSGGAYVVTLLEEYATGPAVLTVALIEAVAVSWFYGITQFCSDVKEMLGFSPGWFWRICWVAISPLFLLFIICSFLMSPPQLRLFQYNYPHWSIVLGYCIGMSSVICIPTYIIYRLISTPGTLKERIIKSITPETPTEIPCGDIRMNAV

[6] = target: T2, Sodium-dependent serotonin transporter; assay: Binding affinity for Serotonin transporter was determined by [3H]5-HT (serotonin) uptake by striated synaptosomes; format: subcellular, Brain
[7] = target: T1, Sodium-dependent dopamine transporter; assay: Binding affinity for [3H]DA (Dopamine transporter) uptake by striated synaptosomes; format: subcellular, Brain
In short: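 Striatal synaptosomes in Krebs-Ringer-HEPES (125 mM NaCl, 4.8 mM KCl, 1.2 mM MgSO4, 25 mM HEPES, pH 7.4). After 30 min drug preincubation, [3H]DA was added at about 5 nM. Uptake lasted 5 min and ended by rapid filtration. […] Ki was derived by Cheng–Prusoff with Kd 57 nM. Values are the mean of 2–3 experiments.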

[8] = target: T1, Sodium-dependent dopamine transporter; assay: as §1; remark: listed apart in the source
[9] = target: T1, Sodium-dependent dopamine transporter; assay: Inhibitory activity on dopamine transporter of rat striated membranes using [3H]- mazindol.

Chain of Monoamine transporters; serotonin & dopamine (Rattus norvegicus) (P23977 whole entry, looked up): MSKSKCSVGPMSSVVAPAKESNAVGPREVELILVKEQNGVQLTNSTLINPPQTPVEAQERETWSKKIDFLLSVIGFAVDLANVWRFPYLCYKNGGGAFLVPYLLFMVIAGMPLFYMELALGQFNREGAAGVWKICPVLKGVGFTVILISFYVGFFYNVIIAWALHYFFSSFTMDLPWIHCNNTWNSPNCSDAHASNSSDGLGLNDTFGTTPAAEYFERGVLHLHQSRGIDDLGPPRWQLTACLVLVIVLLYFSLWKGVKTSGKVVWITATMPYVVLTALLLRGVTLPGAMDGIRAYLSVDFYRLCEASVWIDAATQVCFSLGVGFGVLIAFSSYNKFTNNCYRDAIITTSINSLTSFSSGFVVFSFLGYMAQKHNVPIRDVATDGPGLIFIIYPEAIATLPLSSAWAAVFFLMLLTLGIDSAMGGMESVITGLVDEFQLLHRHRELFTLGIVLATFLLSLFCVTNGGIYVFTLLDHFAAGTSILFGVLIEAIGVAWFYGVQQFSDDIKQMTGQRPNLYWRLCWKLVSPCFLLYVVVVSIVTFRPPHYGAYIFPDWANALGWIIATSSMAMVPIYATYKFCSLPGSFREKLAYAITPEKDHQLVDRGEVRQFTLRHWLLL
Chain of Monoamine transporters; serotonin & dopamine (Rattus norvegicus) (P31652 whole entry, looked up): as the sequence (P31652 whole entry) above
T1 sequence (P23977 whole entry): as the sequence (P23977 whole entry, looked up) above

Row | SMILES | Uptake ratio [1] | Ki [2] | IC50 [3] | IC50 [4] | IC50 [5] | Ki [6] | Ki [7] | IC50 [8] | IC50 [9]
1 | Cc1ccc(C2C[C@H]3CCC([C@H]2c2ccccc2)N3C)cc1 (stereo not given in full) | 25.7 | 2.58 nM | 3.09 nM | 4.98 nM | 80.8 nM | 73.8 nM | 2.87 nM |  | 
2 | CCC[C@H]1C(c2ccc(C)cc2)C[C@H]2CCC1N2C (stereo not given in full) | 9.35 | 1.57 nM | 1.19 nM | 2.97 nM | 11.3 nM | 10.3 nM | 1.1 nM |  | 
3 | CCC[C@H]1C(c2ccccc2)C[C@H]2CCC1N2C (stereo not given in full) | 12.6 | 12.2 nM | 7.46 nM | 23.1 nM | 95.4 nM | 86.8 nM | 6.89 nM |  | 
4 | CCC[C@H]1C2CC[C@H](C[C@H]1c1ccc(C)cc1)N2C | 4.25 | 8.91 nM | 12.8 nM | 18.2 nM | 54.8 nM | 50.1 nM | 11.8 nM |  | 
5 | CCCC[C@H]1C2CC[C@H](C[C@H]1c1ccc(C)cc1)N2C | 5.1 | 11.4 nM | 10.9 nM | 21.6 nM | 55.8 nM | 51 nM | 10.1 nM |  | 
6 | COC(=O)[C@H]1C(c2ccccc2)C[C@H]2CCC1N2C (stereo not given in full) |  | 89.4 nM | 57.9 nM | 163 nM |  |  | 53.7 nM |  | 
7 | CN1C2CC[C@@H]1CC(c1ccccc1)[C@@H]2c1ccccc1 (mixture of isomers) |  |  |  |  |  |  |  | 28 nM | 
8 | CCC[C@H]1C2CC[C@H](C[C@H]1c1ccccc1)N2C | 12.9 | 74.9 nM | 32.6 nM | 141 nM | 427 nM | 389 nM | 30.2 nM |  | 
9 | CN1C2CC[C@@H]1CC(c1ccccc1)[C@@H]2c1ccccc1 (stereo not given in full) [listing 1 of 2 here] | 38.1 |  |  |  |  |  |  |  | 
10 | CN1C2CC[C@@H]1C[C@@H](c1ccc(F)cc1)[C@H]2c1ccccc1 | 26.6 | 6 nM | 4.95 nM | 11.4 nM | 134 nM | 122 nM | 4.58 nM |  | 
11 | CN1C2CC[C@@H]1C[C@@H](c1ccccc1)[C@H]2c1ccccc1 | 64.3 | 13.8 nM | 12.6 nM | 26.6 nM | 823 nM | 753 nM | 11.7 nM |  | 
12 | CN1C2CC[C@@H]1CC(c1ccccc1)[C@@H]2c1ccccc1 (stereo not given in full) [listing 2 of 2 here] |  | 49.9 nM | 31.1 nM | 96.5 nM | 1200 nM | 1100 nM | 28.9 nM |  | 
13 | CCC[C@H]1C(c2ccc(F)cc2)C[C@H]2CCC1N2C (stereo not given in full) | 10.9 | 5.28 nM | 2.16 nM | 10 nM | 23.7 nM | 21.7 nM | 1.99 nM |  | 
14 | CCC[C@H]1C2CC[C@H](C[C@H]1c1ccc(F)cc1)N2C | 8.2 | 21.1 nM | 13.1 nM | 37.1 nM | 109 nM | 99.6 nM | 12.1 nM |  | 
15 | COC(=O)[C@@H]1C2CC[C@H](C[C@@H]1c1ccc(C)cc1)N2C |  | 5.76 nM | 7.47 nM |  |  |  | 6.92 nM |  | 10.5 nM
16 | Cc1ccc([C@@H]2C[C@H]3CCC([C@@H]2c2ccccc2)N3C)cc1 | 68.9 | 2.87 nM | 4.48 nM | 5.55 nM | 314 nM | 287 nM | 4.16 nM |  | 
17 | CCCC[C@H]1C(c2ccc(C)cc2)C[C@H]2CCC1N2C (stereo not given in full) | 11.5 | 1.82 nM | 1.42 nM | 3.43 nM | 16.5 nM | 15.1 nM | 1.31 nM |  | 
